Results gathered from unrelated publications.
Protocols differ between the studies behind these lines.
Read-out: cell growth or viability

| Structure (SMILES) | cell line | test | setting | endpoint | value |
| --- | --- | --- | --- | --- | --- |
| FC(F)(F)c1cc(OCc2cc(-c3ccc(Cl)cc3Cl)no2)c2ccccc2n1 | DND41 | MTS | 72 h | IC50 | > 100 µM |
| C[C@H]1CNCCN1c1nccc(-c2onc3c2CCC[C@@]32CCCc3sc(N)c(C#N)c32)n1 | NCI-H727 | – | 5 days | EC50 | 0.406 µM |
| Clc1ccc(-c2cc(CNc3cccc4cccnc34)on2)c(Cl)c1 | DND41 | MTS | 72 h | IC50 | 53.9 µM |
| C#CCNC(=O)c1c(-c2ccc(OC)cc2)oc2ccc(O)c(CN3CCCCC3)c12 | J774.A1 | resazurin | 18 h | IC50 | 27.8 µM |
| Cc1nc(Nc2ncc(C(=O)Nc3c(C)cccc3Cl)s2)cc(N2CC[C@H](O)C2)n1 | JeKo-1 | ATP luminescence | 10 µM, 72 h | inhibition | 37% |
| C[C@H]1CN(C)CCCN1c1nccc(-c2noc([C@@]3(C)CCCc4sc(N)c(C#N)c43)n2)n1 | NCI-H727 | – | 5 days | EC50 | > 1 µM |
| COc1ccc(-c2oc3ccc(O)c(CN4CCCCC4)c3c2C(=O)NCc2cn(Cc3ccccc3)nn2)cc1 | J774.A1 | resazurin | 18 h | IC50 | 8 µM |
| C[C@H]1CNCCN1c1nccc(-c2noc([C@@]3(C)CCCc4sc(N)c(C#N)c43)n2)n1 | NCI-H727 | – | 5 days | EC50 | > 1 µM |
| c1ccc(-c2cc(CNc3cccc4cccnc34)on2)cc1 | DND41 | MTS | 72 h | IC50 | > 100 µM |
| C[C@H](Oc1nccc(-c2noc3c2CCC[C@@]32CCCc3sc(N)c(C#N)c32)n1)[C@@H]1CCCN1C | NCI-H727 | – | 5 days | EC50 | 0.109 µM |
| Nc1cccc2c1C(=O)N(C1CCC(=O)NC1=O)C2=O (stereo not shown) | OCI-Ly10 | CCK-8 | 7 days | IC50 | 0.36 µM |
| N/C(=N\O)c1ccc(-c2cc(CNc3cccc4cccnc34)on2)cc1 | DND41 | MTS | 72 h | IC50 | 2.3 µM |
| CCOc1ccc(C(=O)CC(SCc2ccc(Cl)cc2)C(=O)OC)cc1 (stereo not shown) | WM 266-4 | MTT | 48 h | EC50 | 21 µM |
